Reference: ChEMBL document CHEMBL3580655, “Identification of a Potent Inhibitor of CREB-Mediated Gene Transcription with Efficacious in Vivo Anticancer Activity” (J Med Chem, 2015)
pIC50: −log10 of the molar value. Activity calls are given as the source filed them. The rule behind the calls is not given here.

Experiments:
[1] = Inhibition of CREB-mediated gene transcription in human HEK293T cells transfected with pCRE-RLuc by renilla luciferase reporter assay; type: cell-based; settings: HEK-293T
A549 = test: Antiproliferative activity against human A549 cells assessed as inhibition of cell growth after 72 hrs by MTT assay; type: functional; settings: A549, 72 h
How it was run: (§1)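 Cells seeded, allowed to attach overnight, then exposed to a range of concentrations for 72 h. MTT 0.5 mg/mL in complete medium, 3 h at 37 °C, formazan dissolved in DMSO, absorbance 570 nm. Percent growth = 100×(treated−time-zero)/(medium control−time-zero). GI50 from nonlinear regression of the growth–concentration curve. Mean ± SD of at least two independent experiments in duplicate; highest concentration 100 μM.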

MCF7 = test: Antiproliferative activity against human MCF7 cells assessed as inhibition of cell growth after 72 hrs by MTT assay; type: functional; settings: MCF7, 72 h; how it was run: as §1
MDA-MB-231 = test: Antiproliferative activity against human MDA-MB-231 cells assessed as inhibition of cell growth after 72 hrs by MTT assay; type: functional; settings: MDA-MB-231, 72 h; how it was run: as §1
MDA-MB-468 = test: Antiproliferative activity against human MDA-MB-468 cells assessed as inhibition of cell growth after 72 hrs by MTT assay; type: functional; settings: MDA-MB-468, 72 h; how it was run: as §1
[2] = biological target: Cellular tumor antigen p53 (Homo sapiens) (UniProt P04637); test: Inhibition of P53 (unknown origin) transfected in human HEK293T cells assessed as inhibition of forskolin-stimulated gene transcription after 30 mins by CRE-RLuc complementation assay; type: cell-based; settings: HEK-293T
Chain of Cellular tumor antigen p53 (Homo sapiens) (P04637 whole entry, looked up, the tested form may be a part): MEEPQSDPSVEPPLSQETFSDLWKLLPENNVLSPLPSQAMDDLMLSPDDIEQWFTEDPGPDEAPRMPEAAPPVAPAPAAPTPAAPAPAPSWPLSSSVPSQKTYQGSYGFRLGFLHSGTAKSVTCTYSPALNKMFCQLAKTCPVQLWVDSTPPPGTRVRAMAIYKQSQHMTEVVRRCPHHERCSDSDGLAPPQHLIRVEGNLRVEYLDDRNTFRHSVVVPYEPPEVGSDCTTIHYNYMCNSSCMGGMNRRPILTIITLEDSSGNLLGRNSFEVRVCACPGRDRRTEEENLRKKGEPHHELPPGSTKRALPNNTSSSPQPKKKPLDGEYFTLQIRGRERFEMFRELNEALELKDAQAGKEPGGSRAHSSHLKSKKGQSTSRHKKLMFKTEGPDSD
How it was run: (§2)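 HEK 293T cells transfected with the relevant plasmid combinations (VP16-CREB: VP16 activation domain fused to full-length CREB; or p53), then exposed to a range of concentrations before Renilla luciferase measurement. Activity normalized to protein concentration, expressed as RLU/μg protein.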

[3] = biological target: Cellular tumor antigen p53 (Homo sapiens) (UniProt P04637); test: Inhibition of P53 (unknown origin) transfected in human HEK293T cells assessed as inhibition of forskolin-stimulated gene transcription at > 1 uM after 30 mins by CRE-RLuc complementation assay; type: cell-based; settings: HEK-293T; how it was run: as §2
HEK-293T = test: Inhibition of CREB-mediated gene transcription in human HEK293T cells assessed as inhibition of forskolin-stimulated Nurr1/NR4A2 transcription at 1000 nM after 1 hr by qRT-PCT analysis; type: cell-based
How it was run: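 HEK 293T cells exposed to a range of compound concentrations for 1 h, then DMSO or forskolin (10 μM) for 45 min. Nurr1/NR4A2 transcript level measured by qRT-PCR as relative mRNA.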

SMILES | pIC50 [1] | GI50 (A549) | GI50 (MCF7) | GI50 (MDA-MB-231) | GI50 (MDA-MB-468) | inhibition [2] | inhibition [3] | inhibition (HEK-293T)
NCCOc1cc2ccccc2cc1C(=O)NCCCOc1cc2ccccc2cc1C(=O)Nc1ccc(Cl)cc1O | 5.28 | 2170 nM | 1890 nM | 2710 nM | 1850 nM | – | – | –
O=C(NCCCOc1cc2ccccc2cc1C(=O)Nc1ccc(Cl)cc1O)c1cc2ccccc2cc1OCCCN1CCOCC1 | < 4.30 | > 100000 nM | > 100000 nM | > 100000 nM | 13700 nM | – | – | –
NCCOc1cc2ccccc2cc1C(=O)NCCOc1cc2ccccc2cc1C(=O)Nc1ccc(Cl)cc1O | 6.52 | 1160 nM | 810 nM | 1210 nM | 250 nM | – | – | –
NCCCOc1cc2ccccc2cc1C(=O)NCCOc1cc2ccccc2cc1C(=O)Nc1ccc(Cl)cc1O | – | – | – | – | – | inactive | Active | –
NCCCOc1cc2ccccc2cc1C(=O)NCCCOc1cc2ccccc2cc1C(=O)Nc1ccc(Cl)cc1 | 5.33 | 950 nM | 1720 nM | 1000 nM | 1620 nM | – | – | –
CNCCCOc1cc2ccccc2cc1C(=O)NCCCOc1cc2ccccc2cc1C(=O)Nc1ccc(Cl)cc1O | 4.73 | 260 nM | 1650 nM | 260 nM | 200 nM | – | – | –
NCCCOc1ccccc1C(=O)NCCCOc1cc2ccccc2cc1C(=O)Nc1ccc(Cl)cc1O | 5.28 | 2320 nM | 2660 nM | 5820 nM | 2320 nM | – | – | –
NCCCOc1cc2ccccc2cc1C(=O)NCCCOc1ccccc1C(=O)Nc1ccc(Cl)cc1O | 5.00 | 2440 nM | 2300 nM | 4610 nM | 1820 nM | – | – | –
O=C(NCCCOc1cc2ccccc2cc1C(=O)Nc1ccc(Cl)cc1O)c1cc2ccccc2cc1OCCCO | 5.14 | 39200 nM | 29000 nM | 82700 nM | 10200 nM | – | – | –
NCCCOc1cc2ccccc2cc1C(=O)NCCCOc1cc2ccccc2cc1C(=O)Nc1ccc(Cl)cc1O | – | 290 nM | 140 nM | 370 nM | 220 nM | – | – | Active
